Results from ChEMBL document CHEMBL1137345, “Endoperoxide derivatives from marine organisms: 1,2-dioxanes of the plakortin family as novel antimalarial agents” (J Med Chem, 2006).

Key:
[1] = tested on: Plasmodium falciparum; assay: Antimalarial activity against chloroquine-resistant Plasmodium falciparum W2 by pLDH assay; format: functional, organism-based
Outline: (§1)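 P. falciparum clones D10 (CQ-sensitive, moderately mefloquine-resistant) and W2 (CQ-resistant, mefloquine-susceptible) kept in human A+ RBCs in RPMI 1640 with 10% A+ plasma, HEPES and glutamine under 1% O2/5% CO2/94% N2. Asynchronous cultures (1-1.5% parasitemia, 1% hematocrit) exposed to serial dilutions (DMSO <1% final) for 72 h at 37 °C. Parasite LDH read at OD650. IC50 reported as mean ± SD of four experiments in triplicate.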

[2] = tested on: Plasmodium falciparum; assay: Antimalarial activity against chloroquine-sensitive Plasmodium falciparum D10 by pLDH assay; format: functional, organism-based; outline: as §1

## CC[C@H](C[C@@]1(C)C[C@@H](CC)[C@@H](CC(=O)OC)OO1)C(=O)OC
[1]
  IC50: 780 nM
[2]
  IC50: 850 nM

## CC[C@H](C[C@@]1(C)C[C@@H](CC)[C@@H](CC(=O)OC)OO1)[C@H]1O[C@@H]1CC
[1]
  IC50: 500 nM
[2]
  IC50: 1050 nM

## CC/C=C/[C@H](CC)C[C@@]1(C)C[C@@H](CC)[C@@H](CC(=O)OC)OO1 [PLAKORTIN]
[1]
  IC50: 410 nM
[2]
  IC50: 870 nM

## C[C@@H]1CC[C@H]2[C@@H](C)C(=O)O[C@@H]3O[C@@]4(C)CC[C@@H]1[C@]32OO4 [ARTEMISININ]
[1]
  IC50: 9 nM
[2]
  IC50: 13 nM

## CC/C=C/[C@H](CC)C[C@@]1(C)C[C@@H](CC)[C@@H](CCOC)OO1
[1]
  IC50: 410 nM
[2]
  IC50: 740 nM

## CC/C=C/[C@H](CC)C[C@@]1(C)C[C@@H](CC)[C@@H](CCOC(C)=O)OO1
[1]
  IC50: 460 nM
[2]
  IC50: 840 nM

## CC[C@H](C[C@@]1(C)C[C@@H](CC)[C@@H](CC(=O)OC)OO1)C(=O)O
[1]
  IC50: 1230 nM
[2]
  IC50: 1200 nM

## CC/C=C/[C@H](CC)C[C@@]1(C)C[C@@H](CC)[C@@H](CCO)OO1
[1]
  IC50: 480 nM
[2]
  IC50: 830 nM

## CC[C@H](C[C@@]1(C)C[C@@H](CC)[C@@H](CC(=O)OC)OO1)[C@@H]1O[C@H]1CC
[1]
  IC50: 700 nM
[2]
  IC50: 1200 nM
